SUMO1 PPI mod = alters human SUMO1 binding to SIM partners; P63165; SUMO1 binding to a labelled peptide, TR-FRET, 1 h; inhibition, % at 20 µM; actives 0.33% (n = 360,000); in the data active = inhibition above about 37%
Target sequence (P63165 whole entry, looked up): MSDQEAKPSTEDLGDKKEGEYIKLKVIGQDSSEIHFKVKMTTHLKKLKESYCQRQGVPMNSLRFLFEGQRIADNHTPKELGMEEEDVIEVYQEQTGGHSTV
STEP block = STEP (human) phosphatase inhibition; inhibition, % at 20 µM; recombinant STEP, OMFP fluorogenic substrate, fluorescence; AID 588621; actives 0.25% (n = 360,000);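 active = inhibition at 20 µM, scaled per plate between control wells, above about 37%, limit read from the data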
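material = STEP tyrosine phosphatase | reagent = fluorogenic phosphatase substrate OMFP at 25 µM final | doses = single compound dose of 20 µM, 1% DMSO final | schedule = 20 min reaction, room temperature, in the dark | measured by = fluorescence, 480/540 nm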
DNMT1 block = blocks human DNA methyltransferase DNMT1; P26358; DNMT1 molecular beacon, Hinp1I cleavage, fluorescence; inhibition (reported as % activation of signal), % at 10 µM; actives 0.83% (n = 360,000); in the data active = inhibition above about 50%
LMPTP block = LMPTP (human) inhibition | actives 0.22% (n = 360,000) | AID 651560 | recombinant LMPTP-A, OMFP fluorogenic substrate, fluorescence intensity | inhibition, % at 20 µM;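 active = compounds that cut the enzyme signal by at least half of the control window in the single-dose screen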
Target sequence (P24666 whole entry, looked up): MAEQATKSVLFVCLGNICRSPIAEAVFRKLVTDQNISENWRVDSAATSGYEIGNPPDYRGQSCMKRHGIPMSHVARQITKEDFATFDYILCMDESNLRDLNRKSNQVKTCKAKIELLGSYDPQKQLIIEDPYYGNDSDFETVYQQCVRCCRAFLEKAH
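Test system – LMPTP-A phosphatase enzyme · Quantity – 0.625 nM LMPTP-A final · Reagent – OMFP substrate, 400 µM final · Dosing – one test concentration per compound, 20 µM, with 3% DMSO overall · Timing – 50 min enzyme reaction at room temperature, protected from light · Detection – fluorescence intensity · Controls – substrate-only low control, DMSO enzyme-plus-substrate high control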
Scp-1 inhibitor = Scp-1 (human) phosphatase inhibition; actives 0.88% (n = 340,000); AID 493091; Q9GZU7; Recombinant Scp1, phosphopeptide, malachite green phosphate absorbance; inhibition, % at 20 µM;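 active = inhibition above about 50% at 20 µM, limit read from the data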
Target sequence (Q9GZU7 76-261 limits assumed): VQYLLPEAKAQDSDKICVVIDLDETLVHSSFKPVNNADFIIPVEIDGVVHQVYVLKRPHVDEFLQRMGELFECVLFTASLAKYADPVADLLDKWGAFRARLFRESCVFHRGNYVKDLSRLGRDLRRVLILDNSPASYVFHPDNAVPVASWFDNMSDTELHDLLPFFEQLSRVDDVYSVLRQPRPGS
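System: SCP-1 catalytic domain; Reagent: Phospho 17-mer peptide substrate; Doses: one concentration, 20 µM, with 1.0% DMSO; Incubation: 45 min room-temperature reaction, 5 min colour, 30 min stabiliser; Signal: Phosphate-binding colour reagent, absorbance read at 630 nm.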
Scp1 confirm = confirmation of human Scp-1 phosphatase inhibitors. recombinant SCP-1 catalytic domain, phosphate release, malachite green absorbance. shares compounds with Scp-1 inhibitor. inhibition, % at 20 µM. AID 540281. actives 61% (n = 2,500)
Scp-1 MG ctr = counter-screen for Scp-1 inhibitors: colorimetric interference; Colorimetric interference counterscreen, malachite green absorbance 630 nm; 2,500 tested, under 10 active; shares compounds with Scp-1 inhibitor; AID 540313; apparent inhibition (interference), % at 20 µM;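 note: compounds added after enzyme reaction finished so only phosphate colour detection is probed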
Scp1 DSF = validation of human Scp-1 inhibitors by thermal shift binding | shares compounds with Scp-1 inhibitor | Recombinant SCP1, Sypro Orange thermal shift Tm | thermal shift relative to vanadate control, % at 40 µM | actives 25% (n = 1,500);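 active = substances whose mean melting-temperature shift, as a percentage of the reference inhibitor's shift, reaches about 5.3%, limit read from the data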
Hits are given with their value; 0 = inactive; - = no result shown. The list is not random: actives were taken first. Their share in the collection is about 1.8%.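 Rule for the calls, unless noted: active = inhibition of at least 30% at 20 µM; inactive = the rest.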

SMILES	SUMO1 PPI mod	STEP block	DNMT1 block	LMPTP block	Scp-1 inhibitor	Scp1 confirm	Scp-1 MG ctr	Scp1 DSF
O=C(c1ncn[nH]1)N1CCN(c2nc(-c3ccccc3)cs2)CC1	0	0	0	0	56.3	39.4	0	0
CNc1ccc2ncc(-c3ccc(OC)c(OC)c3)n2n1	0	0	0	0	-	-	-	-
CCCCCCn1c(-c2ccco2)nc2oc3cc(OC)ccc3c(=O)c2c1=O	0	0	0	0	56	50	0	0
COc1ccc(S(=O)(=O)Nc2ccc3c(c2)C(=O)N([C@H](C)CO)C[C@H](C)[C@@H](CN(C)S(=O)(=O)c2ccc(OC)cc2)O3)cc1	0	0	0	0	66	0	0	-
CCn1c(SCC(=O)Nc2ncc(C(F)(F)F)cc2Cl)nnc1-c1ccccc1	0	0	0	0	0	-	-	-
COc1ccc(S(=O)(=O)N2CCN(C(=O)c3ccc(=O)[nH]n3)CC2)cc1OC	0	0	0	0	0	-	-	-
COc1ccc(-c2cc(C#N)nc(N3CCNCC3)n2)cc1	0	0	79	0	0	-	-	-
O=C(NCc1cccnc1)c1ccc2sc([C@@H]3O[C@H](CO)[C@H](O)[C@H](O)[C@H]3O)nc2c1	0	0	0	0	-	-	-	-
C[N+](=O)C1C(=O)Nc2ccccc21 (configuration not stated)	0	-	-	0	-	-	-	-
COC(=O)C[C@@H]1OC[C@H](C)N1S(=O)(=O)c1ccc(C)cc1	0	-	-	0	-	-	-	-
O=C(CCCc1c[nH]c2ccccc12)Nc1ccc2ccccc2c1	0	0	0	0	59	0	0	-
COc1ccccc1C(=O)NC(C(=O)NCCc1nc2ccccc2[nH]1)=C(C)C	0	0	0	0	0	-	-	-
Cc1ccc[n+](C2C(c3ccc([N+](=O)[O-])cc3)C(C#N)=C([S-])NC2(O)C2CC2)c1 (configuration not stated)	0	0	0	0	0	-	-	-
CCCc1cc(=O)[nH]c(SCC(=O)Nc2ccc(N3CCCCC3)cc2)n1	0	0	0	0	0	-	-	-
CCCCC(=O)N/N=C/c1ccc(-c2ccc([N+](=O)[O-])cc2)o1	0	0	0	0	0	-	-	-
CCOc1ccccc1OCC(=O)NCc1ccco1	0	0	0	0	58	60	0	0
Cc1cccc(N2CCN(c3ccc(NC(=O)/C=C(/C(=O)O)c4ccccc4)cc3)CC2)c1	0	0	0	0	58	72	0	0
NC(=O)c1c(NC(=O)C2CC=CCC2C(=O)O)sc2c1CCCCC2 (configuration not stated)	0	0	0	0	58	71	0	0
O=C1c2ccccc2C(=O)c2c1cccc2N1CCCC1	0	0	0	0	0	-	-	-
O=C(N/N=C/c1ccc(OCCCF)cc1)c1ccc(C(F)(F)F)cc1	0	0	0	0	93	64	0	0
CCC1=Nc2cc(C(=O)NCCCOC(C)C)ccc2Sc2ccccc21	0	0	0	0	63	0	0	-
O=C(NNC(=O)c1ccc(NC(=O)c2ccccc2)cc1)Nc1ccccc1	0	0	0	0	51	67	0	0
O=C1O[C@H](CO)[C@@H](O)[C@H](O)[C@H]1O	0	0	0	0	0	-	-	-
COc1ccc(OC)c(/C=N/NC(=O)c2ccc(Cn3cc([N+](=O)[O-])cn3)o2)c1	0	0	0	0	0	-	-	-
Cc1cccc(C(=O)NNC(=O)c2ccc(Br)cc2)c1	0	0	0	0	0	-	-	-
SMILES	SUMO1 PPI mod	STEP block	DNMT1 block	LMPTP block	Scp-1 inhibitor	Scp1 confirm	Scp-1 MG ctr	Scp1 DSF
CCOc1ccc(C(C)=O)cc1N1C(=O)C2C3C=CC(O3)C2C1=O (configuration not stated)	0	0	0	0	0	-	-	-
CC(NC(=O)COC(=O)c1cccc(S(=O)(=O)N2CCCC2)c1)c1ccccc1 (configuration not stated)	0	0	0	0	53	0	0	-
Cc1cc2c(NC(=O)CC(C)(C)CC(=O)O)cccc2nn1	0	0	0	0	52	0	0	-
CC1=CCC(C(=O)O)C(C(=O)Nc2ccc(-c3nc4ccc(C)cc4s3)cc2)C1 (configuration not stated)	0	0	0	0	50	65	0	0
COc1ccccc1CNC(=O)CNC(=O)[C@@H]1Cc2ccccc2CN1	0	0	0	0	0	-	-	-
CC(C)c1ccc(OC(=O)c2cccc(S(=O)(=O)N3CCN(C)CC3)c2)cc1	0	0	0	0	96	86	0	0
Cc1occc1C(=O)Nc1cccc([N+](=O)[O-])c1C	0	0	0	0	0	-	-	-
O=C(COC(=O)c1ccccc1NCCO)Nc1cccc(S(=O)(=O)NC2=NCCCCC2)c1	0	0	0	0	58	48	0	0
O=C(CCS(=O)(=O)c1ccc(Br)cc1)Nc1ccc(Br)cc1F	0	0	0	0	56	54	0	0
Cn1c(=O)c2cc(NC(=O)NCCc3ccccc3)ccc2n1Cc1cccc(C(F)(F)F)c1	0	0	0	0	-	-	-	-
COc1ccc(-c2[nH]nc3nc(N4CCN(C(=O)c5ccoc5)CC4)cc(C(F)(F)F)c23)cc1	0	0	0	0	-	-	-	-
Cc1ccc(-c2cc(C(=O)Nc3cccnc3)c3ccccc3n2)o1	0	0	51	0	60	57	0	5.7
COc1cc(/C=C2/C(=O)NN(c3ccc(C)c(Cl)c3)C2=O)cc([N+](=O)[O-])c1O	0	86	0	0	61	74	0	569
CC(C)(C)c1ccc(C(=O)N2CCC2(C)C(=O)NCc2ccc3c(c2)OCO3)cc1 (configuration not stated)	0	0	0	0	-	-	-	-
O=C(NC1CC1)c1cccc2c1C(=O)c1ccc(N3CCC(N4CCCCC4)CC3)cc1S2(=O)=O	0	0	0	0	-	-	-	-
C=CCOc1ccc(Br)cc1/C=C1/SC(=Nc2ccc(C(=O)O)cc2)NC1=O	0	65	0	81	86	75	0	0
Cc1cccc2cc(/C=N/NC(=O)c3ccccc3O)c(Cl)nc12	0	0	0	0	95.4	72.7	0	0
O=C(CSc1nc(O)cc(=O)[nH]1)C1CC1	0	0	0	0	53	0	0	-
O=C(CN1C(=O)S/C(=C/c2cccn2-c2ccc(O)cc2)C1=O)N1CCCC1	0	0	0	0	0	-	-	-
CC(=O)c1c(C)n(C)c2ccc(OC(=O)c3ccc([N+](=O)[O-])cc3)cc12	0	0	0	0	58.9	0	0	-

High-throughput results deposited in PubChem BioAssay by Sanford-Burnham Center for Chemical Genomics.
